According to ChEMBL document CHEMBL1150387, “Development and experimental validation of a docking strategy for the generation of kinase-targeted libraries” (J Med Chem, 2008):

Assays:
[1] = target: Platelet-derived growth factor receptor beta (Homo sapiens) (UniProt P09619); assay: Inhibition of PDGFRbeta at 10 uM by HTRF assay relative to control
Outline: (§1)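 HTRF kinase assay, one panel of kinases. Inhibitor stock 50 µM in 100% DMSO; tested at 10 µM. ATP and substrate at final levels near Km. Final buffer: 50 mM Hepes/NaOH pH 7.4, 40 µM Na3VO4, 0.005% Tween-20, 1 mM DTT, MnCl2 or MgCl2 at kinase-dependent levels. Started by adding ATP/substrate. Reaction run at room temperature, time varied by kinase. Detection mix in 50 mM Hepes pH 7.4, 0.1% BSA, 150 mM KF, incubated ≥1 h at room temperature. Activity expressed as % of uninhibited control; n=2.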

[2] = target: T1, Mitogen-activated protein kinase 12 (Homo sapiens) (UniProt P53778); assay: Inhibition of p38-gamma at 10 uM by HTRF assay relative to control; outline: as §1
T1 sequence (whole entry): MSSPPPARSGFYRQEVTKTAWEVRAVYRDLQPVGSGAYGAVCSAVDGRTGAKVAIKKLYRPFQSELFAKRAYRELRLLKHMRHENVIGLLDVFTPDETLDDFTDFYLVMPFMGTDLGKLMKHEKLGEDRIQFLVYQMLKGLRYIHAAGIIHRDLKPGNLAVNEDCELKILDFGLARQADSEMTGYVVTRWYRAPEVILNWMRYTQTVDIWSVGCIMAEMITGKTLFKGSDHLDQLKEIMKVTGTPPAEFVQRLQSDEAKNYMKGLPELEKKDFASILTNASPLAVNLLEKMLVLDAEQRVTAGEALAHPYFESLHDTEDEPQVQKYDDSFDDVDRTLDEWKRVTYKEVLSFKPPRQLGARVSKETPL

[3] = target: Tyrosine-protein kinase Lyn (Homo sapiens) (UniProt P07948); assay: Inhibition of Lyn at 10 uM by HTRF assay relative to control; outline: as §1
[4] = target: T2, Tyrosine-protein kinase JAK3 (Homo sapiens) (UniProt P52333); assay: Inhibition of JAK3 at 10 uM by HTRF assay relative to control; outline: as §1
T2 sequence (whole entry): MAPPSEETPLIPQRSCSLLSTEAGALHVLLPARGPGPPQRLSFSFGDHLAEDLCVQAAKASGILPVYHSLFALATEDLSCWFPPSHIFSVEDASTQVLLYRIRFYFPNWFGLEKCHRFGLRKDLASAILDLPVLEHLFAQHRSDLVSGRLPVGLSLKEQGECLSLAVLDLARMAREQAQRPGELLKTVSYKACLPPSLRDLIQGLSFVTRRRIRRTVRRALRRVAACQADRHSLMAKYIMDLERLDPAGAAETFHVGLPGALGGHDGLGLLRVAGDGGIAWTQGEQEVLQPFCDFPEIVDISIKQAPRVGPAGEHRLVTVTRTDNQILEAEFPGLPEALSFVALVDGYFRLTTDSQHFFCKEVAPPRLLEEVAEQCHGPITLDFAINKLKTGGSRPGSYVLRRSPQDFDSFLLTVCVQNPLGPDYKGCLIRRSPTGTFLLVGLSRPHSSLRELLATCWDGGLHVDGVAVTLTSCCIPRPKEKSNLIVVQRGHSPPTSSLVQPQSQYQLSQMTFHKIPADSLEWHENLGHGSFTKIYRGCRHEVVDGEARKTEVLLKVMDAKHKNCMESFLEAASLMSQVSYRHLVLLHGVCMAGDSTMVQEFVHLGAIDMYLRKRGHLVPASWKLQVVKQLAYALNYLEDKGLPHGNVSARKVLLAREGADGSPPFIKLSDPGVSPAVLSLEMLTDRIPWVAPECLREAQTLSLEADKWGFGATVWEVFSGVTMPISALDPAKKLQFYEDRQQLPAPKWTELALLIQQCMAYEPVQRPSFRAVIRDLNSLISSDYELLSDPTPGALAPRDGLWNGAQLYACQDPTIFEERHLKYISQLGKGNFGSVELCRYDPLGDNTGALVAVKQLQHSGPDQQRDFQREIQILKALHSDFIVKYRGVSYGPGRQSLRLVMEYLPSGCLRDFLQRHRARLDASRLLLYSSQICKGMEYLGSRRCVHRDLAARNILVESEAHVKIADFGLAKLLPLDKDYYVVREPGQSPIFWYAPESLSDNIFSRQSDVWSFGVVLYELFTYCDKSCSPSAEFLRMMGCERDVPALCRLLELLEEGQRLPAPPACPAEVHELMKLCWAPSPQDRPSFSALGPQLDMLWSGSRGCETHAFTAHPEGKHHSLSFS

[5] = target: Focal adhesion kinase 1 (Homo sapiens) (UniProt Q05397); assay: Inhibition of FAK at 10 uM by HTRF assay relative to control; outline: as §1
[6] = target: Tyrosine-protein kinase ABL1 (Homo sapiens) (UniProt P00519); assay: Inhibition of Abl at 10 uM by HTRF assay relative to control; outline: as §1
[7] = target: T3, Calcium/calmodulin-dependent protein kinase type IV (Homo sapiens) (UniProt Q16566); assay: Inhibition of CaMK4 at 10 uM by HTRF assay relative to control; outline: as §1
T3 sequence (whole entry): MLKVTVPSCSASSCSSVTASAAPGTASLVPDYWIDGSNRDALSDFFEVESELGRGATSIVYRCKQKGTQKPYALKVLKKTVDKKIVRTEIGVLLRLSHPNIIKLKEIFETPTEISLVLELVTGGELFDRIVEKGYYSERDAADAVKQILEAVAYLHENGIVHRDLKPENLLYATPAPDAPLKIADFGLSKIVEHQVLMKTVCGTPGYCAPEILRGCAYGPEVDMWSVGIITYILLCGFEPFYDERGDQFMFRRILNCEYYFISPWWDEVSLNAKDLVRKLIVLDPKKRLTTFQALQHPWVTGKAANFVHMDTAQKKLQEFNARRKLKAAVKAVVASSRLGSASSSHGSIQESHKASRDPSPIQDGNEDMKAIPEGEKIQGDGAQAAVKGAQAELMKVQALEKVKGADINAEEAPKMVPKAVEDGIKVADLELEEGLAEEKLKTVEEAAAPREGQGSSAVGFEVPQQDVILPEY

[8] = target: MAP kinase-activated protein kinase 2 (Homo sapiens) (UniProt P49137); assay: Inhibition of MAPKAPK2 at 10 uM by HTRF assay relative to control; outline: as §1
[9] = target: High affinity nerve growth factor receptor (Homo sapiens) (UniProt P04629); assay: Inhibition of TrkA at 10 uM by HTRF assay relative to control; outline: as §1
[10] = Inhibition of PKA at 10 uM by HTRF assay relative to control; outline: as §1
[11] = target: Ribosomal protein S6 kinase beta-1 (Homo sapiens) (UniProt P23443); assay: Inhibition of p70S6K at 10 uM by HTRF assay relative to control; outline: as §1
Chain of Ribosomal protein S6 kinase beta-1 (Homo sapiens) (P23443 whole entry, looked up): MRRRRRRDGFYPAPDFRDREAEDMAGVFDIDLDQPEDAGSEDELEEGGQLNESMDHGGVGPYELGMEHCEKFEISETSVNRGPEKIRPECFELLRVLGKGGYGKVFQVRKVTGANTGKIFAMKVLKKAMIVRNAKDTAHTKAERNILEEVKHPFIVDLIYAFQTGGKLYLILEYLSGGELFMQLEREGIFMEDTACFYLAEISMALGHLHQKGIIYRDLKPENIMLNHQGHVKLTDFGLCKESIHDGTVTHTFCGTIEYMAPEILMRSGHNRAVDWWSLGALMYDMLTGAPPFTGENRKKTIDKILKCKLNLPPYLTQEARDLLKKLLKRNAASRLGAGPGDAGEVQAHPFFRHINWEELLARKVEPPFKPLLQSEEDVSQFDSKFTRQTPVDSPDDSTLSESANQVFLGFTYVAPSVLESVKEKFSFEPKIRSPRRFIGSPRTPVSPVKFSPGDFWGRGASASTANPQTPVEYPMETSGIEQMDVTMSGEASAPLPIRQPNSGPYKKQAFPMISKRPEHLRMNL

Chain of High affinity nerve growth factor receptor (Homo sapiens) (P04629 33-796 limits assumed): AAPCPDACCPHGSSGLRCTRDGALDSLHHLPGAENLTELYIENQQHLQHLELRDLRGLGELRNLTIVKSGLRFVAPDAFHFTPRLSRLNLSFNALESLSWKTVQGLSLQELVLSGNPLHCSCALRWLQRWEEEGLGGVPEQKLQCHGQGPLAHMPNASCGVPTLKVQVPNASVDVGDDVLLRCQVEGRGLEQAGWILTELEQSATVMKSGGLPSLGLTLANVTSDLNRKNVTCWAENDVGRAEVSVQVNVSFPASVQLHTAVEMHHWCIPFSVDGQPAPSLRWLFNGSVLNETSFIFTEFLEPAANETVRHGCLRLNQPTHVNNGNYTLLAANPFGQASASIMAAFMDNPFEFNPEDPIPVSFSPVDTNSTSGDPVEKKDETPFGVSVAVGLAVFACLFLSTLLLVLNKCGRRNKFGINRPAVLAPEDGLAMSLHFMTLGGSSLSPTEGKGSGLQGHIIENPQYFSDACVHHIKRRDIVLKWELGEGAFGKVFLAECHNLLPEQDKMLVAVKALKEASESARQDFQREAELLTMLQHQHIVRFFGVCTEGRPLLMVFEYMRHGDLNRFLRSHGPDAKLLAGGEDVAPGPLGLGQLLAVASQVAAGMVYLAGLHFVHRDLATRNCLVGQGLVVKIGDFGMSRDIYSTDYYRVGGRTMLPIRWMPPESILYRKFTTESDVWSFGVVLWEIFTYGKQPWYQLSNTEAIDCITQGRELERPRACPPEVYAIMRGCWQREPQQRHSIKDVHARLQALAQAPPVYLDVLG
Chain of Tyrosine-protein kinase ABL1 (Homo sapiens) (P00519 whole entry): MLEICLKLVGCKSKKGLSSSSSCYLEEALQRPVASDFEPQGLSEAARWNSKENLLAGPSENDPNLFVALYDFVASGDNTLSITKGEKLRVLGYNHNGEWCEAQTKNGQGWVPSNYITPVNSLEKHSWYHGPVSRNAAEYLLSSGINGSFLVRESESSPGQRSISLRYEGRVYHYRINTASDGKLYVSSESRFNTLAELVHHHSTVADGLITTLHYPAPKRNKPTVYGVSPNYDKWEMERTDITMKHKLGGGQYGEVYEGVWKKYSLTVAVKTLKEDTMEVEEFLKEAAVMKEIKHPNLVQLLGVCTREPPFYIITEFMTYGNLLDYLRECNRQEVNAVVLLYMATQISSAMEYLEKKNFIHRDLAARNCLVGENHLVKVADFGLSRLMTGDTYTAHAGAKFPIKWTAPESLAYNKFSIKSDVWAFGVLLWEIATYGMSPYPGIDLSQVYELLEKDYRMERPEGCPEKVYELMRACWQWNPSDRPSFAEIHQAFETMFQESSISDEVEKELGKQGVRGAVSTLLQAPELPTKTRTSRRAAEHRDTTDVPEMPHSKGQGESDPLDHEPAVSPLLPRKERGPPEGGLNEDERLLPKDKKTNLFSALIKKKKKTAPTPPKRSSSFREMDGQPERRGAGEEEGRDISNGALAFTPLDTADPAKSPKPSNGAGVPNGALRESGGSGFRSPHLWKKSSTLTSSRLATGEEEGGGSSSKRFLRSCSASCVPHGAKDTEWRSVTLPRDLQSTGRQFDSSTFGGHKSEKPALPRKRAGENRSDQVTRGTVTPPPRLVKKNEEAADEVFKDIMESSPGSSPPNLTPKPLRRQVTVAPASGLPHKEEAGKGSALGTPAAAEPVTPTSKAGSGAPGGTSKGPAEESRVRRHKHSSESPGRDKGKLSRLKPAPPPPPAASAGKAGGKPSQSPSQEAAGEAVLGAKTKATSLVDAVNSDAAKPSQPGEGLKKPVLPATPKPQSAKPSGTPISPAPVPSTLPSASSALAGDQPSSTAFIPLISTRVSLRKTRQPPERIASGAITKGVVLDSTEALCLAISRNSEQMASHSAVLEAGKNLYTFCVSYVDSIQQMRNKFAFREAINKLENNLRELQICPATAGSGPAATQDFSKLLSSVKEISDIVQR
Chain of Tyrosine-protein kinase Lyn (Homo sapiens) (P07948 2-512 limits assumed): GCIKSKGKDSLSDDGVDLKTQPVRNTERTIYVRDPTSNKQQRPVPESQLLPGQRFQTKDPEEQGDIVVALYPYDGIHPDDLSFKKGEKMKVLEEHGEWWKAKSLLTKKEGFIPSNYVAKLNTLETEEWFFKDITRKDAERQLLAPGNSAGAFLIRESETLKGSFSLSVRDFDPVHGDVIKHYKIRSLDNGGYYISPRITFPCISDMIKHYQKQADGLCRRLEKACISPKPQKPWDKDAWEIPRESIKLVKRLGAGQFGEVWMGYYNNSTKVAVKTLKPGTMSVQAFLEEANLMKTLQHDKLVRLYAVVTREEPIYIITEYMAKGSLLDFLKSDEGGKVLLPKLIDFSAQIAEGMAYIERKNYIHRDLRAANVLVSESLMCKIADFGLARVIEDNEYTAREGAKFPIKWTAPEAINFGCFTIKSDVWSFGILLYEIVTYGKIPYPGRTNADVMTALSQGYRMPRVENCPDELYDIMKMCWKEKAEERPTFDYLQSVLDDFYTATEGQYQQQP
Chain of Focal adhesion kinase 1 (Homo sapiens) (Q05397 2-1052 limits assumed): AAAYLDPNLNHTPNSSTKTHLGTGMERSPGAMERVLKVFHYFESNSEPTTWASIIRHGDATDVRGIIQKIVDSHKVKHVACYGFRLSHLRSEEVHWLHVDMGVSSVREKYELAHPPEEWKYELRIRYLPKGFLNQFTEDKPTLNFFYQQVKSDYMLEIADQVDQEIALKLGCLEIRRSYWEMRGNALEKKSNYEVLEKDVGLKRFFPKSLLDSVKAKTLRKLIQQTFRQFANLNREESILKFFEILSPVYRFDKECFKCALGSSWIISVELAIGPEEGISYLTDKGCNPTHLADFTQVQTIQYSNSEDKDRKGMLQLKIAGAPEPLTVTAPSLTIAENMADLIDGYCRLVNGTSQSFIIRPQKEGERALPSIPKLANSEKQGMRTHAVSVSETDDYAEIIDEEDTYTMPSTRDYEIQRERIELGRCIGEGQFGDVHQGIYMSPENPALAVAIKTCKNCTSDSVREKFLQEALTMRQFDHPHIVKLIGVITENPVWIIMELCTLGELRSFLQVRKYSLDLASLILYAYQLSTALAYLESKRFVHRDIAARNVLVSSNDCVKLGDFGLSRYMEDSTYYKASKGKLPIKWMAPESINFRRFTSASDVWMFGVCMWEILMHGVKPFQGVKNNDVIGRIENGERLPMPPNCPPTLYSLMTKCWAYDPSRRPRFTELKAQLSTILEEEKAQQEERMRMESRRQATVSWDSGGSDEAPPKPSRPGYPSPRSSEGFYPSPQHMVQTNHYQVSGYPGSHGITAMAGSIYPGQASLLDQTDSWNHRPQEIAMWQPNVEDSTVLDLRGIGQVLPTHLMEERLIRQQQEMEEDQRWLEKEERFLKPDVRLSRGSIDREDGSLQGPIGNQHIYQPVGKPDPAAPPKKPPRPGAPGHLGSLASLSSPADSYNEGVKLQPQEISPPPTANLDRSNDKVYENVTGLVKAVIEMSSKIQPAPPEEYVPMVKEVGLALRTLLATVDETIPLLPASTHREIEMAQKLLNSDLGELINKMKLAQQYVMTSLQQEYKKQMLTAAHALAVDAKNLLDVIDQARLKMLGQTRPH
Chain of Platelet-derived growth factor receptor beta (Homo sapiens) (P09619 whole entry): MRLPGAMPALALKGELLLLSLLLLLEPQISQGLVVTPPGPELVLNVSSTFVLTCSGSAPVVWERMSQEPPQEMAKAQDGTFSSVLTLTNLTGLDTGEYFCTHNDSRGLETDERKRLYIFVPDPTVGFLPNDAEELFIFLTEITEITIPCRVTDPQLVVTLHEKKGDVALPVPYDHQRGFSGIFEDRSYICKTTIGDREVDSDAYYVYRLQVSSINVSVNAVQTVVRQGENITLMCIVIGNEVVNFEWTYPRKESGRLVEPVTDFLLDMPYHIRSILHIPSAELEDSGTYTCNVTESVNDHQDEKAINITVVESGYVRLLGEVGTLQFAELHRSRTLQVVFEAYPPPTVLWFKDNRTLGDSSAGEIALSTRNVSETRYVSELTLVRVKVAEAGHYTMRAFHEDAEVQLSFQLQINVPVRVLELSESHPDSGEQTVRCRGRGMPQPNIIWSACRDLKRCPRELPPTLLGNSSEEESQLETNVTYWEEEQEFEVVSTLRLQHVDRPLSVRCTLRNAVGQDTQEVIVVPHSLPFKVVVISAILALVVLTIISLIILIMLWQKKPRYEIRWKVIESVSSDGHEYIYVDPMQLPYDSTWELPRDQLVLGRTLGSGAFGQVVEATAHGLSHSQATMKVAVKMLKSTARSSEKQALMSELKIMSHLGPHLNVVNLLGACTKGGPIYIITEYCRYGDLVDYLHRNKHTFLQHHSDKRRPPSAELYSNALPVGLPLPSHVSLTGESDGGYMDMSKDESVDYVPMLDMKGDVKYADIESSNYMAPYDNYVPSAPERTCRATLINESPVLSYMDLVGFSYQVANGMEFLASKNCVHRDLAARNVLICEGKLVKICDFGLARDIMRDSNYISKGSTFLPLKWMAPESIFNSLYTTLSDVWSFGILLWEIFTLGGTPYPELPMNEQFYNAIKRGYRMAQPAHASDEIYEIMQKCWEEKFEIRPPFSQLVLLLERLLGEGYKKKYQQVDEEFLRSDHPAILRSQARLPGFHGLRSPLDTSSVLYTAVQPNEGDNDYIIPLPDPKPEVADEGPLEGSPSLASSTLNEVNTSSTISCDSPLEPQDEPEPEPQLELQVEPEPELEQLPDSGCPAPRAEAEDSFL

inhibition [1] [%]	inhibition [2] [%]	inhibition [3] [%]	inhibition [4] [%]	inhibition [5] [%]	inhibition [6] [%]	inhibition [7] [%]	inhibition [8] [%]	inhibition [9] [%]	inhibition [10] [%]	inhibition [11] [%]	SMILES
6	0	14	0	0	8	0	4	12	0	10	O=C(C1CCN(c2nccc(Nc3ccccc3)n2)CC1)N1CC[C@@H](O)C1
6	0	3	9	3	0	0	0	7	0	12	COc1ccc(-c2noc(CN3CCN(c4cc(Nc5cccc(O)c5)ncn4)CC3)n2)cc1
48	0	16	12	15	18	0	3	23	0	18	Cc1cccc(N(C)c2cc(Nc3ccc(CC(=O)Nc4ccc5ncsc5c4)cc3)ncn2)c1
